≈ marks a conversion by molar mass, not a printed value.
Experiments:
[1] = test system: Mycobacterium tuberculosis; experiment: Antitubercular activity against dormant stage of Mycobacterium tuberculosis H37Ra ATCC 25177 assessed as growth inhibition at 30 ug/ml after 12 days by XRMA relative to control; assay type: functional; conditions: H37Ra ATCC 25177, 288 h
[2] = test system: Mycobacterium tuberculosis; experiment: Antitubercular activity against dormant stage of Mycobacterium tuberculosis H37Ra ATCC 25177 assessed as growth inhibition at 10 ug/ml after 12 days by XRMA relative to control; assay type: functional; conditions: H37Ra ATCC 25177, 288 h
[3] = test system: Mycobacterium tuberculosis; experiment: Antitubercular activity against dormant stage of Mycobacterium tuberculosis H37Ra ATCC 25177 assessed as growth inhibition at 3 ug/ml after 12 days by XRMA relative to control; assay type: functional; conditions: H37Ra ATCC 25177, 288 h
[4] = test system: Mycobacterium tuberculosis; experiment: Antitubercular activity against dormant stage of Mycobacterium tuberculosis H37Ra ATCC 25177 infected in human THP1 cells by nitrate reductase assay; assay type: functional, organism-based; conditions: for MIC90: H37Ra ATCC 25177; for IC50: H37Ra ATCC 25177, THP-1
[5] = test system: Mycobacterium tuberculosis; experiment: Antitubercular activity against dormant stage of Mycobacterium tuberculosis H37Ra ATCC 25177 by two fold dilution technique; assay type: functional
Outline: (§1)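 MIC against dormant-stage bacilli, read out by XTT reduction menadione assay (XRMA), with rifampicin MIC determined the same way as reference.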

THP-1 [6] = experiment: Cytotoxicity against human THP1 cells at 30 ug/ml; assay type: cell-based
THP-1 [7] = experiment: Cytotoxicity against human THP1 cells at 10 ug/ml; assay type: cell-based
THP-1 [8] = experiment: Cytotoxicity against human THP1 cells at 3 ug/ml; assay type: cell-based
[9] = (§2) Growth inhibition of human HeLa cells by MTT assay; assay type: cell-based; conditions: HeLa cells
Outline: (§3)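 Human cancer cell lines were exposed in vitro to a range of compound concentrations. Viability was read by MTT colorimetric assay, and GI50 and GI90 were derived from the concentration series.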

HeLa = experiment: as §2; assay type: cell-based; conditions: hela; outline: as §3
[10] = (§4) Growth inhibition of human A549 cells by MTT assay; assay type: cell-based; conditions: A549 cells; outline: as §3
A549 = experiment: as §4; assay type: cell-based; conditions: a549; outline: as §3
[11] = (§5) Growth inhibition of human PANC1 cells by MTT assay; assay type: cell-based, PANC-1; conditions: PANC-1 cells; outline: as §3
PANC-1 = experiment: as §5; assay type: cell-based; conditions: panc-1; outline: as §3
[12] = test system: Mycobacterium tuberculosis; experiment: Antitubercular activity against dormant stage of Mycobacterium tuberculosis H37Ra ATCC 25177 after 12 days by XRMA; assay type: functional, organism-based; conditions: H37Ra ATCC 25177, 288 h; outline: as §1
[13] = Growth inhibition of human THP1 cells; assay type: cell-based; conditions: THP-1 cells

| SMILES | inhibition at 30 µg/mL [1] [%] | inhibition at 10 µg/mL [2] [%] | inhibition at 3 µg/mL [3] [%] | MIC90 [4] | IC50 [4] | MIC90 [5] | Activity (THP-1 [6]) [%] | Activity (THP-1 [7]) [%] | Activity (THP-1 [8]) [%] | GI50 [9] [µg/mL] | GI90 (HeLa) [µg/mL] | GI50 [10] [µg/mL] | GI90 (A549) [µg/mL] | GI50 [11] [µg/mL] | GI90 (PANC-1) [µg/mL] | IC50 [12] | GI50 [13] [µg/mL] |
| --- | --- | --- | --- | --- | --- | --- | --- | --- | --- | --- | --- | --- | --- | --- | --- | --- | --- |
| Cc1nc(C)c(-c2nn(-c3ccc(F)cc3)cc2/C=C/C(=O)c2c(O)cc(C)c(Cl)c2C)s1 | 10.1 | 9.47 | 3.39 | > 30 µg/mL | > 30 µg/mL | > 30 µg/mL | 41.43 | 18.42 | 13.12 | 59.3 (≈ 123 µM) | 128.28 (≈ 266 µM) | 33.5 (≈ 69.4 µM) | 84.31 (≈ 175 µM) | 35.2 (≈ 73.1 µM) | 97.41 (≈ 202 µM) | > 30000 nM | – |
| Cc1nc(C)c(-c2nn(-c3ccc(F)cc3)cc2/C=C/C(=O)c2cc(Cl)ccc2O)s1 | 3.39 | 5.49 | 2.66 | > 30 µg/mL | > 30 µg/mL | > 30 µg/mL | 36.55 | 34.74 | 16.49 | > 250 | > 250 | > 250 | > 250 | > 250 | > 250 | > 30 µg/mL | – |
| Cc1nc(C)c(-c2nn(-c3ccc(F)cc3)cc2/C=C/C(=O)c2cc(Br)ccc2O)s1 | 27.5 | 9 | 23.5 | > 30 µg/mL | > 30 µg/mL | > 30 µg/mL | 24.98 | 21.42 | 20.41 | 4.88 (≈ 9.79 µM) | 44.94 (≈ 90.2 µM) | > 250 | > 250 | > 250 | > 250 | > 30 µg/mL | – |
| Cc1ccc(O)c(C(=O)/C=C/c2cn(-c3ccc(F)cc3)nc2-c2sc(C)nc2C)c1 | 96 | 61.7 | 34.7 | 17.1 µM | 2860 nM | 32.7 µM | 24.3 | 15.3 | 14.14 | 29.9 (≈ 68.9 µM) | 77.32 (≈ 178 µM) | 47.8 (≈ 110 µM) | 136.87 (≈ 316 µM) | 52.4 (≈ 121 µM) | 114.87 (≈ 265 µM) | 5560 nM | – |
| Cc1ccc(O)c(C2=NNC(c3cn(-c4ccc(F)cc4)nc3-c3sc(C)nc3C)C2)c1 (centres undefined) | 36.7 | 39.7 | 24.8 | 33.4 µM | 11900 nM | 46.4 µM | 24.05 | 10.7 | 5.94 | > 250 | > 250 | > 250 | > 250 | > 250 | > 250 | 4310 nM | – |
| Cc1nc(C)c(-c2nn(-c3ccc(F)cc3)cc2C2CC(c3cc(Br)ccc3O)=NN2)s1 (centres undefined) | 88.2 | 75.5 | 42.5 | 2.95 µM | 410 nM | 5.79 µM | 19.51 | 14.69 | 13.91 | 21.6 (≈ 42.2 µM) | 43.11 (≈ 84.1 µM) | 81.4 (≈ 159 µM) | 154.68 (≈ 302 µM) | 76.4 (≈ 149 µM) | 115.65 (≈ 226 µM) | 310 nM | > 30 |
| Cc1nc(C)c(-c2nn(-c3ccc(F)cc3)cc2C2CC(c3c(O)cc(C)c(Cl)c3C)=NN2)s1 (centres undefined) | 93.7 | 95.4 | 91 | 1.23 µM | 440 nM | 5.04 µM | 18.32 | 15.45 | 9.52 | 25.2 (≈ 50.8 µM) | 46.87 (≈ 94.5 µM) | 43.4 (≈ 87.4 µM) | 88.98 (≈ 179 µM) | 41.6 (≈ 83.9 µM) | 77.64 (≈ 157 µM) | 80 nM | > 30 |
| Cc1ccc2oc(-c3cn(-c4ccc(F)cc4)nc3-c3sc(C)nc3C)cc(=O)c2c1 | 92.2 | 88.6 | 47.8 | 1.23 µM | 160 nM | 5.89 µM | 4.94 | 2.34 | 0.8 | > 250 | > 250 | > 250 | > 250 | > 250 | > 250 | 1070 nM | > 30 |
| Cc1nc(C)c(-c2nn(-c3ccc(F)cc3)cc2-c2cc(=O)c3cc(Cl)c(C)cc3o2)s1 | 93.7 | 23.2 | 53.5 | 2.94 µM | 670 nM | 3.69 µM | 24.65 | 16.62 | 12.82 | 16.7 (≈ 35.8 µM) | 53.48 (≈ 115 µM) | > 250 | > 250 | > 250 | > 250 | 1670 nM | > 30 |
| Cc1nc(C)c(-c2nn(-c3ccc(F)cc3)cc2/C=C/C(=O)c2cc(Cl)cc(Cl)c2O)s1 | 30.5 | 26.8 | 20.4 | > 30 µg/mL | > 30 µg/mL | > 30 µg/mL | 49.76 | 17.69 | 15.71 | > 250 | > 250 | > 250 | > 250 | > 250 | > 250 | > 30 µg/mL | – |
| Cc1nc(C)c(-c2nn(-c3ccc(F)cc3)cc2C2CC(c3cc(Cl)ccc3O)=NN2)s1 (centres undefined) | 97.2 | 79.7 | 41.6 | 1.5 µM | 360 nM | 2.48 µM | 17.04 | 11.51 | 7.09 | > 250 | > 250 | > 250 | > 250 | > 250 | > 250 | 60 nM | > 30 |
| Cc1nc(C)c(-c2nn(-c3ccc(F)cc3)cc2/C=C/C(=O)c2cc(Cl)c(C)cc2O)s1 | 92.7 | 16.3 | 3.95 | 7.56 µM | 1920 nM | 49.7 µM | 17.45 | 13.26 | 10.73 | 34.9 (≈ 74.5 µM) | 87.29 (≈ 187 µM) | > 250 | > 250 | > 250 | > 250 | 2440 nM | – |
| Cc1nc(C)c(-c2nn(-c3ccc(F)cc3)cc2C2CC(c3cc(Cl)c(C)cc3O)=NN2)s1 (centres undefined) | 95.6 | 43.5 | 38.8 | 8.59 µM | 1620 nM | 9.65 µM | 17.93 | 10.66 | 9.1 | > 250 | > 250 | 146 (≈ 302 µM) | > 250 | 127 (≈ 264 µM) | > 250 | 520 nM | > 30 |
| CC(=O)O[C@H]1C(=O)[C@@]2(C)[C@H]([C@H](OC(=O)c3ccccc3)[C@]3(O)C[C@H](OC(=O)[C@H](O)[C@@H](NC(=O)c4ccccc4)c4ccccc4)C(C)=C1C3(C)C)[C@]1(OC(C)=O)CO[C@@H]1C[C@@H]2O [PACLITAXEL] | – | – | – | – | – | – | – | – | – | – | 0.075 (≈ 0.0878 µM) | – | 0.0706 (≈ 0.0827 µM) | – | 5.715 (≈ 6.69 µM) | – | – |
| CO[C@H]1/C=C/O[C@@]2(C)Oc3c(C)c(O)c4c(O)c(c(/C=N/N5CCN(C)CC5)c(O)c4c3C2=O)NC(=O)/C(C)=C\C=C\[C@H](C)[C@H](O)[C@@H](C)[C@@H](O)[C@@H](C)[C@H](OC(C)=O)[C@@H]1C [RIFAMPIN] | – | – | – | – | – | 0.91 µM | – | – | – | > 100 | > 100 | > 100 | > 100 | > 100 | > 100 | – | – |

Source: ChEMBL document CHEMBL4392833, “Thiazolyl-pyrazole derivatives as potential antimycobacterial agents” (Bioorg Med Chem Lett, 2019)
